Here are results for 1 compound from ChEMBL document CHEMBL1833790, “N-(2-{3-[3,5-bis(trifluoromethyl)phenyl]ureido}ethyl)-glycyrrhetinamide (6b): a novel anticancer glycyrrhetinic acid derivative that targets the proteasome and displays anti-kinase activity” (J Med Chem, 2011).

Activity calls are given as the source filed them. No cut-off for these calls is given here.

One data set relates to Hs 683. Kind of data set: Growth inhibition in apoptosis-sensitive human Hs683 after 3 days by MTT assay. The format is functional. The settings on record: Hs 683, 72 h. An outline of the steps:
(§1)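 Cells grown in RPMI with 10% heat-inactivated FCS, 4 mM glutamine, gentamicin and penicillin–streptomycin. Drug exposure 3 days, growth read by MTT colorimetric assay. Nine concentrations from 0.01 to 100 μM in semilog steps, six replicates each; IC50 derived per cell line.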

Another data set has as its system MCF7. Kind of data set: Growth inhibition in apoptosis-sensitive human MCF7 after 3 days by MTT assay. The settings on record: MCF7, 72 h. The class given is functional. An outline of the steps:
as §1

Data set [1] deals with U-373MG ATCC. The data set can be described thus: Activation of caspase-like activity of 20S proteasome in human U373 cells at 90 uM after 2 days by bioluminescence assay. The format is cell-based. In outline: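 Caspase-like site, substrate Z-nLPnLD-Glo. U373 cells were plated at 5000 cells/mL for 48 h, then treated two days. Cells were PBS-washed and permeabilised with 0.025% digitonin before Proteasome-Glo reagent was added. Luminescence was read after 10 min in the dark. Triplicates, normalised to a parallel MTT viability assay under identical conditions.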

The test system of the next data set is PC-3. Kind of data set: Growth inhibition in apoptosis-sensitive human PC3 after 3 days by MTT assay. The class given is functional. The settings on record: PC-3, 72 h. An outline of the steps:
as §1

Data set [2] deals with A549. Kind of data set: Growth inhibition in apoptosis-resistant human A549 after 3 days by MTT assay. The class given is functional. The settings on record: A549, 72 h. An outline of the steps: as §1
Data set [3] can be described thus: Chemical stability of the compound in MEM cell culture medium after 7 days by HPLC analysis. The settings on record: read-out: Stability. The format is physicochemical. An outline of the steps:
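Compound incubated in MEM culture medium at 37 °C for 7 days, then analysed by HPLC on RX-C8 (5 μm) column with MeOH–water 90:10 (0.1% TFA), diode-array detection. Expressed as % of incubated compound recovered.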

A short description of data set [4]: Growth inhibition in apoptosis-resistant human U373 after 3 days by MTT assay. The class given is functional, U-373MG ATCC. The settings on record: U373 MG, 72 h. An outline of the steps:
as §1

For data set [5], the system named is A549. Kind of data set: Cell cycle arrest in human A549 cells assessed as accumulation of cells in G1 phase at 100 uM after 48 to 72 hrs by TUNEL-based flow cytometric analysis. The format is functional. In outline: (§2)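 A549 NSCLC and U373 GBM cells were treated 48 or 72 h and analysed with the APO AF kit. TUNEL labelling ran 1 h at 37 °C, followed by propidium iodide (5 μg/mL) with RNase. Apoptotic fraction and % cells in G1 were measured by flow cytometry. Kit negative/positive controls and 1 μM narciclasine-treated PC-3 cells served as controls.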

The subject of a further data set is T98G. The data set can be described thus: Growth inhibition in apoptosis-resistant human T98G after 3 days by MTT assay. The format is functional. The settings on record: 72 h. In outline: as §1
For data set [6], the target named is T1, Peroxisome proliferator-activated receptor gamma (Homo sapiens) (UniProt P37231).
T1 sequence (whole entry): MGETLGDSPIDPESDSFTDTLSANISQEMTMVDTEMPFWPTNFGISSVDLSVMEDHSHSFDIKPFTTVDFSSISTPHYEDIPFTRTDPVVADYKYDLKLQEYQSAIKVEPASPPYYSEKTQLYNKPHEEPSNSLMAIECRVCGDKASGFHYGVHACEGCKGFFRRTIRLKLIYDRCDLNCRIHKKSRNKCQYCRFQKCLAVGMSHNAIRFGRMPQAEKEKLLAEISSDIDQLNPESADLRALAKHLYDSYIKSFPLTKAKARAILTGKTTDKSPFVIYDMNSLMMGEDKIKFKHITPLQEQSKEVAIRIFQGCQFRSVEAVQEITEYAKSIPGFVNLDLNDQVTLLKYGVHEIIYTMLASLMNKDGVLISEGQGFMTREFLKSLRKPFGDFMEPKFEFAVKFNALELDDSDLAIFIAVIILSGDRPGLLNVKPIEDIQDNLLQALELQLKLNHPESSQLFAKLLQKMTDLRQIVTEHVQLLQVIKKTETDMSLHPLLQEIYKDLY
The data set can be described thus: Activation of PPARgamma activity in human U373 cells at 90 uM after 6 hrs by spectrophotometric analysis relative to control. The settings on record: U-373MG ATCC.

Data set [7] relates to U-373MG ATCC. Kind of data set: Inhibition of trypsin-like activity of 20S proteasome in human U373 cells at 90 uM after 2 days by bioluminescence assay. The class given is cell-based. In outline:
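U373 GBM cells seeded at 5000 cells/mL and grown 48 h, then treated for two days. Cells washed in PBS and permeabilised with 0.025% digitonin. Proteasome-Glo reagent added with Suc-LLVY-Glo (chymotrypsin-like), Z-LRR-Glo (trypsin-like) or Z-nLPnLD-Glo (caspase-like) substrate. Luminescence read after 10 min in the dark and normalised to a parallel MTT viability assay; triplicates. MG-132 at 0.5 μM used as reference.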

The nature of data set [8]: Cell cycle arrest in human U373 cells assessed as accumulation of cells in G1 phase at 80 uM after 48 to 72 hrs by TUNEL-based flow cytometric analysis. The format is functional. The settings on record: U-373MG ATCC. In outline:
as §2

The subject of data set [9] is U-373MG ATCC. Kind of data set: Activation of chymotrypsin-like activity of 20S proteasome in human U373 cells at 90 uM after 2 days by bioluminescence assay. The class given is cell-based. In outline: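 Chymotrypsin-like site, substrate Suc-LLVY-Glo. U373 cells were seeded at 5000 cells/mL for 48 h and exposed two days. After a PBS wash and 0.025% digitonin permeabilisation, Proteasome-Glo reagent was added. Bioluminescence was read after 10 min dark incubation. Triplicates, normalised by a concurrent MTT viability assay run in identical conditions.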

Another data set deals with B16-F10. The data set can be described thus: Growth inhibition in mouse B16F10 after 3 days by MTT assay. The format is functional. The settings on record: B16-F10, 72 h. In outline:
as §1

The subject of a further data set is SK-MEL-28. The data set can be described thus: Growth inhibition in apoptosis-resistant human SK-MEL-28 after 3 days by MTT assay. The settings on record: SK-MEL-28, 72 h. The class given is functional. In outline:
as §1

As for `CC1(C)[C@@H](O)CC[C@]2(C)[C@H]3C(=O)C=C4[C@@H]5C[C@@](C)(C(=O)O)CC[C@]5(C)CC[C@@]4(C)[C@]3(C)CC[C@@H]12` [ENOXOLONE], the GI50 is 84 µM in the data set on Hs 683; 76 µM with MCF7; 80 µM in the data set on PC-3; over 100 µM in the data set with A549 [2]; 83 µM in [4]; 85 µM in the data set on T98G. Also, the figures for the GI50 in the data set on B16-F10 and with SK-MEL-28 were 37 µM and 92 µM, respectively. For the same compound, the result (with U-373MG ATCC [1]; in data set [6]; in the data set on U-373MG ATCC [9]) was Active. In addition, the remaining at 168 h in data set [3] was 98%. Besides, the outcome (with A549 [5]; in data set [8]) was inactive. Besides, the inhibition entry with U-373MG ATCC [7] was “Active”.
